# Results collected from several papers.
# Target: MAP kinase-interacting serine/threonine-protein kinase 2 (MKNK2, Homo sapiens, UniProt Q9HBH9)
SMILES,assay,setting,remaining binding [%]
COc1ncc2cc3ccccc3nc2c1C#N,"cell-free assay, competition with immobilised ligand",5 µM,98
C[C@@H](c1ccc(-n2cnc3c(N)ncnc32)cc1)N1CCc2nn(C)c(Cc3ccccc3)c2C1=O,"binding, competition with immobilised ligand",0.1 µM,62
CN(CCCC(F)(F)F)c1nccc(-c2cnn3ncccc23)n1,binding,1 µM,35
CCC(=O)N[C@@H]1CC[C@H](C(=O)N(C)c2ccc(-c3nc4ccccc4o3)cc2)C1,"cell-free assay, competition with immobilised ligand",1 µM,100
C[C@@H]1CCN(c2nccc(-c3cnn4ncccc34)n2)C1,binding,1 µM,11
CCN1CCN(Cc2ccc(C(=O)Nc3ccc(C)c(Oc4ccc5c(c4)CC(=O)N5)c3)cc2C(F)(F)F)CC1,"binding, competition with immobilised ligand",1 µM,95
CN(C)c1nccc(-c2cnn3ncccc23)n1,binding,1 µM,28
O=c1nc(-c2ccccn2)sc2ccccc12,"binding, competition with immobilised ligand",1 µM,100
O=C(NCCCN1CCOCC1)c1ccc(Nc2nccc(-c3cc4ccccc4s3)n2)cc1,"binding, competition with immobilised ligand",1 µM,28
COc1cnc(Nc2cccc(S(N)(=O)=O)c2)nc1N1CCN(c2ccccc2)C(=O)C1,"binding, competition with immobilised ligand",1 µM,59
FC(F)(F)c1ccc2c(c1)nc(-c1cccnc1)n2C1CC1,"cell-free assay, competition with immobilised ligand",1 µM,100
CC1CCCN1c1nccc(-c2cnn3ncccc23)n1 (centres unmarked),binding,1 µM,46
O=C(c1ccc(Nc2ncc(Cl)c(-c3cc4ccccc4s3)n2)cc1)N1CCC(N2CCCC2)CC1,"binding, competition with immobilised ligand",1 µM,6.9
FC(F)(F)Oc1cccc(-c2cnc3ccc(-c4ccncc4)nn23)c1,"cell-free assay, competition with immobilised ligand",5 µM,21
CNC(=O)Nc1ccc2c(c1)[C@@]1(CC2)OC(=O)N(CC(=O)N(Cc2ccc(F)cc2)[C@@H](C)C(F)(F)F)C1=O,"cell-free assay, competition with immobilised ligand",1 µM,76
N[C@@H]1CCN(c2nccc(-c3cnn4ncccc34)n2)C1,binding,1 µM,14
Cc1cnc(Nc2ccc(C(=O)N3CCC(N4CCCC4)CC3)cc2)nc1-c1cc2ccccc2s1,"binding, competition with immobilised ligand",1 µM,5.4
CN(C(=O)c1ccccc1)c1cc(N(C)c2ccc3c(c2)CCc2ccc(C(=O)NCCN4CCOCC4)cc2C3=O)ccc1F,"cell-free assay, competition with immobilised ligand",1 µM,100
C[C@@H]1CN(c2ccc3ncc(-c4ccc5[nH]nc(C6CC6)c5c4)n3n2)C[C@H](C)O1,"binding, competition with immobilised ligand",0.5 µM,45
CNCc1ccccc1-c1csc([C@H](C)Nc2nc(C)nc3cc(OC)c(OC)cc23)c1,"cell-free assay, competition with immobilised ligand",1 µM,71
c1cncc(-c2cccc(Nc3nccc(NC4CCCCC4)n3)c2)c1,"binding, competition with immobilised ligand",10 µM,33
Cc1cnn2ncc(-c3ccnc(N(C)C)n3)c2c1,binding,1 µM,49
CO[C@H]1CC[C@H](CNc2ccc(S(=O)(=O)NC(=O)c3ccc(N4CCN(CC5=C(c6ccc(Cl)cc6)CC(C)(C)CC5)CC4)cc3Oc3cnc4[nH]ccc4c3)cc2[N+](=O)[O-])CC1,"cell-free assay, competition with immobilised ligand",1 µM,73
Nc1ncc2c(n1)-c1c([nH]c3ccc(C#CC4CC4)cc13)CCCC2,"binding, competition with immobilised ligand",1 µM,77
CNC(=O)c1ccc(Nc2ncc(C(F)(F)F)c(NCc3nccnc3N(C)S(C)(=O)=O)n2)cc1,"cell-free assay, competition with immobilised ligand",0.1 µM,100
O=C(NCC1CCOCC1)c1n[nH]cc1NC(=O)c1c(F)cccc1F,"binding, competition with immobilised ligand",1 µM,100
